Test results as given in PubChem BioAssay AID624268 (The Scripps Research Institute Molecular Screening Center, 2012).
About 1,500 (0.42%) of roughly 360,000 compounds were called active.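 The calls were made as follows: active = inhibition above a per-plate cutoff of the control wells' mean inhibition plus 3 SD (cut at about 5.5% in these data); inactive = the rest.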 The full list was thinned out, with actives kept by preference.

system: methionyl-tRNA synthetase (Trypanosoma brucei brucei); assay: T. brucei MetRS inhibitors, primary screen, biochemical, luminescence (AID 624268);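 also: 0% = DMSO wells median and 100% = median of wells with control inhibitor compound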; settings: purified T. brucei MetRS, ATP depletion, Kinase-Glo luminescence; at 11.9 µM; active compounds read high
Procedure, shortened: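 Measured by: Kinase-Glo luciferase luminescence reporting remaining unconsumed ATP. Material: purified T. brucei MetRS enzyme. Doses: 11.9 µM compound single dose, 0.9% DMSO. Medium: HEPES buffer containing pyrophosphatase, BSA, spermine, DTT. Times: 15 min preincubation, 2 h reaction, all 25 °C. Reagent: methionine, ATP and bulk E. coli tRNA.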

SMILES | inhibition
O=C(Nc1nsc(-c2ccccc2)n1)c1ccncc1 | -1.68% (inactive)
Cc1ccc(N2C(=O)CC(NCc3ccc4c(c3)OCO4)C2=O)cc1Cl (stereo unspecified) | 12.1% (active)
COc1cc(/C=N\NC(=O)c2nonc2N)c(OC)cc1Br | -0.27% (inactive)
O=S(=O)(c1ccc(Br)cc1)N1CCC(c2nc3ccccc3[nH]2)CC1 | 7.1% (active)
COc1ccc(CCn2ccc(O)c(Cc3ccc(Cl)cc3Cl)c2=O)cc1OC | 6.37% (active)
COCCn1c(SC(C)C(=O)NC2CC2)nnc1-c1cccc(C)c1 (stereo unspecified) | -0.37% (inactive)
CCCn1c(SCC(=O)Nc2ccc(C)c(S(=O)(=O)N3CCOCC3)c2)n[nH]c1=O | -1.6% (inactive)
O=C1CC(C(=O)O)NC(=S)N1 (stereo unspecified) | 0.05% (inactive)
Cc1nc(-c2ccc(Cl)cc2)sc1C1(C)CC(c2ccc(Br)cc2)=NO1 (stereo unspecified) | 0.57% (inactive)
O=C(Nc1ccc(S(=O)(=O)Nc2ncccn2)cc1)c1cncc(Br)c1 | 64.2% (active)
c1ccc2cc3c(NCCN4CCOCC4)ccnc3cc2c1 | 34.1% (active)
O=C(CN1CCC(NC(=O)Nc2ccccc2)CC1)Nc1cccc([N+](=O)[O-])c1 | 0.83% (inactive)
COc1ccccc1NS(=O)(=O)N(C)C | -0.33% (inactive)
Cc1cccc(-c2cnc(C(O)c3cc(C)cc(C)c3)[nH]2)c1 (stereo unspecified) | -0.08% (inactive)
CCCn1cc(S(=O)(=O)c2ccc(C)cc2)c(=O)c2cc(OCC)ccc21 | -0.04% (inactive)
CCOC(=O)c1cccc(NC(=O)CCc2c(C)nc3ncnn3c2C)c1 | -0.04% (inactive)
Cc1c(NC(=O)Nc2cccc([N+](=O)[O-])c2)c(=O)n(-c2ccccc2)n1C | -0.43% (inactive)
Cc1cc(C)cc(NC(=O)CSc2ccccc2)c1 | -0.78% (inactive)
COC(=O)CN1C(=O)[C@H]2[C@@H](/C=C/c3ccccc3)N3C(=O)CN(CC4CC4)C(=O)[C@@]3(Cc3ccccc3)[C@H]2C1=O | -0.4% (inactive)
C=CCN1CCN(C(=O)CCCc2ccccc2)CC1 | 0.23% (inactive)
Brc1cnc2ccccc2c1N1CCCCC1 | -0.62% (inactive)
OCCNc1nc2ccccc2n1-c1ncnc2sc3c(c12)CCC3 | 22.8% (active)
Cc1ccc(CC2CC(=O)N(c3ccc4c(c3)OCCO4)C2=O)cc1 (stereo unspecified) | -0.24% (inactive)

SMILES | inhibition
CN(C)CCNC(=O)c1ccc(-c2cn3c(-c4ccc(Oc5ccccc5)cc4)cnc3cn2)cc1 | 0.12% (inactive)
COc1ccc(-c2[nH]ncc2/C=N/NC(=O)c2cc(Br)ccc2O)c(OC)c1 | 5.88% (active)
C=CCNC(=S)N/N=C/c1ccc(C)s1 | -0.64% (inactive)
Nc1cc(N)nc(SCc2cccc(F)c2)n1 | -0.35% (inactive)
OC(c1cc(Cl)cc(Cl)c1)c1ncc(-c2ccccc2C(F)(F)F)[nH]1 (stereo unspecified) | 58% (active)
CCCCN(C)Cc1c(C)[nH]c2ccc(Cl)cc2c1=O | 47% (active)
O=C(NCCc1ccc(C(F)(F)F)cc1)c1ccc2c(c1)OCO2 | -0.15% (inactive)
Cc1c(NC(=O)CCC2CCCCC2)cc(C(=O)N2CCOCC2)cc1[N+](=O)[O-] | -2.05% (inactive)
Cc1cc(C(C)(C)C)cc(S(=O)(=O)Nc2ccc(C(=O)O)cc2)c1C | 0.3% (inactive)
O=C(CN1C(=O)CC(c2ccccc2)S(=O)(=O)c2ccccc21)NC1CCCC1 (stereo unspecified) | -0.4% (inactive)
CCOC(=O)CSc1nc2ccc(C)cc2n2cnnc12 | -0.42% (inactive)
O=C(Nc1cccc(Cl)c1)Nc1ccccc1NS(=O)(=O)c1cccs1 | -0.14% (inactive)
CCCC(NC(=O)c1ccco1)c1nc2ccccc2[nH]1 (stereo unspecified) | 0.25% (inactive)
Cc1ccc(C(O)c2ncc(-c3ccccc3F)[nH]2)cc1F (stereo unspecified) | -0.2% (inactive)
Cc1ccc(NN=C2C(=O)OC(C)(C)OC2=O)c(C)c1 | 0.27% (inactive)
Cc1ccc(S(=O)(=O)N2CCN(C(=O)c3ccc(-n4cncn4)c([N+](=O)[O-])c3)CC2)cc1 | 1.45% (inactive)
O=C(NCc1cccc(CNC(=O)Nc2cccc(O)c2)c1)Nc1cccc(O)c1 | 8.03% (active)
CCc1c(C)n([O-])c2c([n+]1=O)CCCCC2 | -0.95% (inactive)
O=C(/C(=N\O)n1cncn1)c1ccc(Br)cc1Br | 17.9% (active)
COc1ccc(S(=O)(=O)c2c[nH]c(=S)[nH]c2=O)cc1Cl | -0.79% (inactive)
CCCCn1c(-c2cccc(C)c2)nc2cc3[nH]c(=O)c(C(C)C)nc3cc21 | -0.06% (inactive)
O=C(NCCN1CCOCC1)c1ccccc1N1C(=O)[C@@H]2Cc3c([nH]c4ccccc34)C(c3cccc(Cl)c3)N2C1=O (stereo partly specified) | 11.4% (active)
Cc1ccc(S(=O)(=O)Nc2nc(CN3CCOCC3)nc3sc(C)c(C)c23)cc1 | -0.08% (inactive)

SMILES | inhibition
Cc1cc(C(=O)OCC(=O)Nc2ccc(F)c(F)c2)c(C)o1 | 0.47% (inactive)
O=CN1CCN(C2CC(=O)N(c3ccc4c(c3)OCO4)C2=O)CC1 (stereo unspecified) | -2.06% (inactive)
Cc1cc(=O)n2nc(N3CCC(C(=O)Nc4c(F)c(F)c(F)c(F)c4F)CC3)sc2n1 | -0.7% (inactive)
Cc1ccc(-c2nc(COC(=O)c3c(C)noc3C)cs2)cc1 | -0.6% (inactive)
O=C(CSc1nnc(-c2c[nH]c3ccccc23)n1-c1ccc(F)cc1)NCc1ccco1 | 3.05% (inactive)
O=C1c2ccccc2[C@@H]2C[C@@H](O)[C@H](Nc3ccccc3Cl)CCN12 | -0.62% (inactive)
Cc1ccc(-c2cc(=O)[nH]c(NCc3ccccc3)n2)cc1 | 0.58% (inactive)
O=Cc1c(NCCCN2CCCC2=O)c2ccccc2[nH]c1=O | -0.57% (inactive)
O=C(CSc1nc(-c2ccccc2)cs1)Nc1cccc([N+](=O)[O-])c1 | -0.12% (inactive)
O=C(NCC(O)c1nc2ccccc2[nH]1)c1ccc(Br)cc1 (stereo unspecified) | 21% (active)
CCc1ccc(S(=O)(=O)NCC(O)COc2ccc(OC)cc2)cc1 (stereo unspecified) | -0.05% (inactive)
NCCCCCC(=O)N/N=C/c1ccc2nccnc2c1 | -0.25% (inactive)
O=c1cnnc(Nc2ccccc2F)[nH]1 | 0.6% (inactive)
CCN1CCCC1Cn1cnc2c([nH]c3cc(OC)ccc32)c1=O (stereo unspecified) | 0.01% (inactive)
O=C(NC(=S)Nc1ccc(S(=O)(=O)Nc2ncccn2)cc1)c1cccc(Br)c1 | 0.66% (inactive)
CC1(C(=O)NS(=O)(=O)c2cccc(OC(F)F)c2)CCN1C(=O)C1CC1 (stereo unspecified) | -0.2% (inactive)
CC(C)(CNC(=O)c1cc(=O)[nH]c2ccccc12)N1CCOCC1 | 0.28% (inactive)
CN(C(=O)CSc1nnc(-c2c[nH]c3ccccc23)o1)C1CCS(=O)(=O)C1 (stereo unspecified) | 8.69% (active)
CCCn1c(=N)n(CC(=O)c2ccc(Cl)c(Cl)c2)c2ccccc21 | 1.04% (inactive)
COc1ccccc1-n1c(SCC(=O)Nc2ccc(Cl)cc2)nc(O)c(Cc2ccccc2)c1=O | 55.1% (active)
CC1(C(=O)NS(=O)(=O)c2cccc(F)c2)CCN1C(=O)c1cccc2ccccc12 (stereo unspecified) | -0.25% (inactive)
Cc1ccc(-c2cnc(C(O)c3cc(Cl)cc(Cl)c3)[nH]2)cc1 (stereo unspecified) | 40.4% (active)
O=C(O)CCn1c(O)c(C=C2N=c3ccccc3=N2)sc1=S | 7.5% (active)

SMILES | inhibition
Cc1ccccc1OCC(=O)NNC(=O)c1ccc(-n2cncn2)c([N+](=O)[O-])c1 | 8.29% (active)
COc1ccc(NC(=O)CSc2nnc(Cc3ccccc3)c(=O)n2N)cc1 | -0.2% (inactive)
COc1ccc(S(=O)(=O)N2CCOC2CNC(=O)C(=O)NCc2ccncc2)cc1C (stereo unspecified) | -0.16% (inactive)
Cc1csc(=O)n1CCC(=O)OCC(=O)NNC(=O)c1ccc(Br)cc1 | -0.33% (inactive)
CCn1c(SCC(=O)Nc2ccccc2F)nc2c(c1=O)SC(C)C2 (stereo unspecified) | -0.06% (inactive)
O=c1c2ccccc2nc2n1C(CSCc1cccc(C(F)(F)F)c1)CS2 (stereo unspecified) | -1% (inactive)
NC(=O)CC[C@@H]1NC(=O)[C@@H]2CCCN2C(=O)c2cc([N+](=O)[O-])cc(F)c2NCCC[C@@H](C(N)=O)NC1=O | -0.23% (inactive)
CCCCCn1nnnc1-c1nc2cc3ccccc3cc2[nH]c1=O | 34.6% (active)
CC(=O)Nc1ccc(NC(=O)[C@@H](NC(=O)c2cccc(C)c2)C(C)C)cc1 | -0.8% (inactive)
CCCCN1CC(C)(C)[C@H](CC(=O)Nc2ccc(Br)cc2)C1=O | 0.54% (inactive)
O=C1COc2ccc(NC(=O)N3CCN(c4ccc(F)cc4)CC3)cc2N1 | -0.82% (inactive)
CCc1ccc(N(CC(=O)Nc2sc3c(c2C(=O)OC)CCCC3)S(C)(=O)=O)cc1 | 0.46% (inactive)
Cc1ccc(C2CC(c3cccc(Br)c3)n3nc(N)nc3N2)cc1 (stereo unspecified) | -0.23% (inactive)
CC(=O)C1(C)N(O)C(C)(C)C(c2cccs2)=[N+]1[O-] (stereo unspecified) | -1.27% (inactive)
C[C@H](O)[C@@H]1C(=O)N2CCc3c([nH]c4ccccc34)[C@@H]2C[C@@H]1N(C)C(=O)Nc1ccc(F)cc1 | 1.97% (inactive)
CCOC(=O)C(=CNNc1ccsc1C(=O)OC)C(=O)OCC | 0.74% (inactive)
Cc1ccn2c(=O)nc(SCC(=O)NCc3ccc(F)cc3)nc2c1 | -0.43% (inactive)
CC(CCN1CCN=C1N(C)C)c1ccccc1 (stereo unspecified) | -0.2% (inactive)
O=C(NCc1ccccc1)c1cccc(NC(=O)C2CCCCC2)c1 | -0.28% (inactive)
CC(=O)C(CC(=O)N1CCCC1)C(=O)Nc1ccc(Cl)cc1 (stereo unspecified) | -0.19% (inactive)
CCn1c(SCC(=O)N(C)C2CCS(=O)(=O)C2)nnc1-c1cccs1 (stereo unspecified) | -0.25% (inactive)
CCOc1ncccc1C(=O)N(C)CC(=O)Nc1ccc(F)cc1 | -0.63% (inactive)
